Measured values from ChEMBL document CHEMBL1821613, “Synthesis and evaluation of 5-substituted 2'-deoxyuridine monophosphate analogues as inhibitors of flavin-dependent thymidylate synthase in Mycobacterium tuberculosis” (J Med Chem, 2011).

What was measured:
[1] = target: T1, Thymidylate synthase ThyA (Mycobacterium tuberculosis, UniProt P9WFR9); assay: Inhibition of Mycobacterium tuberculosis His-tagged ThyA-mediated dTMP synthesis expressed in BL21 (DE3) Escherichia coli RbCl cells after 30 mins by photometric assay
T1 sequence (P9WFR9 whole entry): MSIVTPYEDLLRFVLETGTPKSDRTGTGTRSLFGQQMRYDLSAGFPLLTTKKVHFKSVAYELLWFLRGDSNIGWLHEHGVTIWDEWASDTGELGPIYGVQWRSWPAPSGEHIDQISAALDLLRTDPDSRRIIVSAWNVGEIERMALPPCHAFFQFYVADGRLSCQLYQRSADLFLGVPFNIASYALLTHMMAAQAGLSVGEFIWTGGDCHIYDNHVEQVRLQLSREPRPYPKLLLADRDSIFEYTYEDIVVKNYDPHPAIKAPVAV

[2] = target: T2, Flavin-dependent thymidylate synthase (Mycobacterium tuberculosis, UniProt P9WG57); assay: Inhibition of Mycobacterium tuberculosis ThyX-mediated dTMP synthesis using [5-3H]dUMP as substrate after 10 mins by liquid scintillation counting
T2 sequence (P9WG57 whole entry): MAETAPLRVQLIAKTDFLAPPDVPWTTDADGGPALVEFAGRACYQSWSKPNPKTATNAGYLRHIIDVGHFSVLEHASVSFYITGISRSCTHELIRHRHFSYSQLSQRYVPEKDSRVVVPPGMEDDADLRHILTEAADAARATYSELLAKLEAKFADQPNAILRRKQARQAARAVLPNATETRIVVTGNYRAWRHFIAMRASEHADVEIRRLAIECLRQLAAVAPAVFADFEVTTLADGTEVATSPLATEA
Summary of the method: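 Purified M. tuberculosis ThyX with 20 μM mTHF, 10 μM FAD and 500 μM NADPH; reaction started with [5-3H]dUMP (13 Ci/mmol, stock 2 μM), run 10 min at room temperature, stopped with TCA/dUMP. Unreacted substrate removed with activated charcoal (15 min on ice, then centrifugation); tritiated water in supernatant counted. IC50 from dose-response curves of percent activity versus control.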

[3] = target: T3, Flavin-dependent thymidylate synthase (Mycobacterium tuberculosis) (UniProt P9WG57); assay: Inhibition of Mycobacterium tuberculosis ThyX-mediated dTMP synthesis using [5-3H]dUMP as substrate at 50 uM after 10 mins by liquid scintillation counting
T3 sequence (whole entry): T2 sequence (P9WG57 whole entry)
Summary of the method: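 Compounds tested at a single 50 μM dose on purified M. tuberculosis ThyX with 20 μM mTHF, 10 μM FAD, 500 μM NADPH. [5-3H]dUMP (13 Ci/mmol, stock 2 μM) added to start, 10 min at room temperature, TCA/dUMP stop, charcoal cleanup, tritiated water counted by scintillation; percent inhibition relative to control.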

Work on `CCCC(=O)NCC#Cc1cn([C@H]2C[C@H](O)[C@@H](COP(=O)(O)O)O2)c(=O)[nH]c1=O` yielded an IC50 [1] of over 50 µM, an IC50 [2] of 26.2 µM and an inhibition [3] of 72%.
Work on `CCCCNC(=O)CCCCC#Cc1cn([C@H]2C[C@H](O)[C@@H](COP(=O)(O)O)O2)c(=O)[nH]c1=O` yielded an IC50 [1] of over 50 µM, an IC50 [2] of 8.03 µM and an inhibition [3] of 74.6%.
Compound `CCCCCC(=O)NCC#Cc1cn([C@H]2C[C@H](O)[C@@H](COP(=O)(O)O)O2)c(=O)[nH]c1=O` has an IC50 [1] of over 50 µM, an IC50 [2] of 8.61 µM and an inhibition [3] of 89.9%.
Compound `O=C(Cc1ccccc1)NCC#Cc1cn([C@H]2C[C@H](O)[C@@H](COP(=O)(O)O)O2)c(=O)[nH]c1=O` has an IC50 [1] of over 50 µM, an IC50 [2] of 7.3 µM and an inhibition [3] of 86.9%.
`O=c1[nH]c(=O)n([C@H]2C[C@H](O)[C@@H](COP(=O)(O)O)O2)cc1-c1ccc(F)cc1` gave an IC50 [1] of over 50 µM, an IC50 [2] of 10 µM and an inhibition [3] of 74%.
Work on `CCCCCCCCCCC#Cc1cn([C@H]2C[C@H](O)[C@@H](COP(=O)(O)O)O2)c(=O)[nH]c1=O` yielded an IC50 [1] of over 50 µM, an IC50 [2] of 27.8 µM and an inhibition [3] of 82.6%.
For `CCCCCCCCCCC#Cc1cn([C@@H]2O[C@H](COP(=O)(O)O)[C@@H](O)[C@@H]2O)c(=O)[nH]c1=O`, the IC50 [1] was over 50 µM, the IC50 [2] was over 50 µM and the inhibition [3] was 19%.
For `CCCCCCCC(=O)NCC#Cc1cn([C@H]2C[C@H](O)[C@@H](COP(=O)(O)O)O2)c(=O)[nH]c1=O`, the IC50 [1] was over 50 µM, the IC50 [2] was 0.91 µM and the inhibition [3] was 92.8%.
`COc1cccc(-c2cn([C@H]3C[C@H](O)[C@@H](COP(=O)(O)O)O3)c(=O)[nH]c2=O)c1` showed an IC50 [1] of over 50 µM, an IC50 [2] of over 50 µM and an inhibition [3] of 16%.
`N#C/C=C/c1cn([C@H]2C[C@H](O)[C@@H](COP(=O)(O)O)O2)c(=O)[nH]c1=O` showed an IC50 [1] of over 50 µM, an IC50 [2] of 7.4 µM and an inhibition [3] of 81.3%.
`CCCCCCCS(=O)(=O)NCC#Cc1cn([C@H]2C[C@H](O)[C@@H](COP(=O)(O)O)O2)c(=O)[nH]c1=O` showed an IC50 [1] of over 50 µM, an IC50 [2] of 6.93 µM and an inhibition [3] of 84.7%.
With `CCCCNC(=O)CCCCC#Cc1cn([C@@H]2O[C@H](COP(=O)(O)O)[C@@H](O)[C@@H]2O)c(=O)[nH]c1=O` the IC50 [1] was over 50 µM, the IC50 [2] was over 50 µM and the inhibition [3] was 21%.
Compound `O=c1[nH]c(=O)n([C@H]2C[C@H](O)[C@@H](COP(=O)(O)O)O2)cc1F` has an IC50 [1] of 0.57 µM, an IC50 [2] of 0.29 µM and an inhibition [3] of 95.1%.
In the case of `CCCCCCNC(=O)NCC#Cc1cn([C@H]2C[C@H](O)[C@@H](COP(=O)(O)O)O2)c(=O)[nH]c1=O`, the IC50 [1] is reported as over 50 µM, the IC50 [2] is reported as 4.84 µM and the inhibition [3] is reported as 90.9%.
